Compounds with a hit are over-represented: about 29% of the library has one in this group of screens.
CYP2C19 inhib – inhibitors of human CYP2C19; P33261; CYP2C19 Supersomes, luciferin-H EGE luminescence, 30 min; inhibition, % at 5 µM; actives 21% (n = 96,000); AID 778;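 active means CYP2C19 inhibition above a set limit at 5 µM in the primary screen, cut at about 50% in these data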;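 further: plate controls were negative control wells for no effect and 2.5 mM tranylcypromine positive control for full effect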
CYP2C19 act – cytochrome P450 2C19 (human) activation; P33261; recombinant CYP2C19, luciferin-H EGE luminescence; stronger effect = higher value; 0 = fully inhibited enzyme, 1 = untreated enzyme; activation factor at 5 µM; 96,000 tested, under 10 active;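 active means activation factor of at least 2 at 5 µM in the primary screen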;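 further: 0 = wells with 2.5 mM tranylcypromine and 1 = vehicle-only wells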
E coli WT exp – growth inhibitors of E. coli BW25113 wild type; OD600 absorbance; growth inhibition, % at 100 µM; actives 0.15% (n = 98,000); AID 710;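 active means growth inhibition above about 50% at one test dose, limit read from the data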;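 further: growth measured after 20 h incubation at 37 °C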
CYP2C9 activ – increases human cytochrome P450 2C9 activity | activation factor at 5 µM | P11712 | AID 1024 | actives 1.4% (n = 96,000) | recombinant CYP2C9, luciferin-H conversion, luminescence; stronger effect = higher value; factor 1 = untreated enzyme, 0 = blocked;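 active means activation factor of 2 or more for CYP2C9 at a 5 µM dose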;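 further: 0 = sulfaphenazole-blocked wells and 1 = vehicle-only wells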
Target sequence (P11712 whole entry, looked up): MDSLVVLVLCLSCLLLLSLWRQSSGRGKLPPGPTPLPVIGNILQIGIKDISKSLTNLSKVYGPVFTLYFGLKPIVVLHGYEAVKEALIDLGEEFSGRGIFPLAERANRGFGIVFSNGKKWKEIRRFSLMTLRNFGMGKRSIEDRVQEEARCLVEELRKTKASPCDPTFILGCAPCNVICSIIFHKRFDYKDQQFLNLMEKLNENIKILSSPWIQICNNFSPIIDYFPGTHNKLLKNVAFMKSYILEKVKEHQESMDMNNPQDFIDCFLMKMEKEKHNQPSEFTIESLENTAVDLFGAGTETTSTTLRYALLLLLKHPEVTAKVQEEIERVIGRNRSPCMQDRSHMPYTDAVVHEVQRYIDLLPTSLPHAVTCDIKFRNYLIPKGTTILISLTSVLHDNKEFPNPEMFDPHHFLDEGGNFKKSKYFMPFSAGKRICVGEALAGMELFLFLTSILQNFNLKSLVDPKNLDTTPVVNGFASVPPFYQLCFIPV
CYP2C9 inh – blocks human cytochrome P450 2C9 | P11712 | CYP2C9 Supersomes, luciferin-H conversion, luminescence | inhibition, % at 5 µM | actives 20% (n = 96,000) | AID 777;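 active means blocking of liver enzyme CYP2C9 beyond about 50% at 5 µM, limit read from the data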
Ecoli tolC – E. coli tolC mutant growth inhibition; E. coli BW25113 tolC mutant growth, OD615; growth inhibition, % at 10 µM (by protocol); actives 2.2% (n = 65,000); AID 573;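 active means growth inhibition at or above a cutoff equal to the mean over every tested compound plus 3 SD, cut at about 60% in these data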;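 further: growth measured after 20 h incubation at 37 °C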
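signal = optical density read at 615 nm | test system = E. coli ΔtolC::kan strain BW25113 | timing = 20 h compound exposure of bacteria at 37 °C | buffer or medium = LB medium plus 50 µg/mL kanamycin | compound dosing = 10 µM final, single dose | evaluation = % inhibition of E. coli growth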
Active calls of the source: *; / = not tested or not shown.

SMILES	CYP2C19 inhib	CYP2C19 act	E coli WT exp	CYP2C9 activ	CYP2C9 inh	Ecoli tolC
COc1ccc(N2C(=O)CC(=O)NC2=O)cc1	6.2	0.9	-2.0	0.9	10.9	-16.2
O=C(Cc1ccccc1)N1CCN(Cc2cccnc2)CC1	75.5*	0.2	-2.0	1	-1.3	/
COc1ccccc1OCCCn1cc(C(=O)c2ccco2)c2ccccc21	97.8*	0	-35.0	0	96.4*	52.9
CCOC(=O)c1c(-c2ccc(OC)cc2)oc2ccc(OC(=O)N(C)C)cc12	13.2	0.9	-12.0	0.8	19.8	67.8*
CC(=NCCO)c1c(O)n(C2CCCCC2)c(=O)[nH]c1=O	13.9	0.9	4.0	0.9	5.6	-15.4
Cc1ccc2c(c1)CNc1ccccc1O2	71.3*	0.3	3.0	0.8	24.8	4.6
Cc1nn(-c2ccccc2)c(Cl)c1C1C(C#N)=C(N)Oc2c1c(=O)oc1ccccc21 (stereo unspecified)	44.8	0.6	-19.0	0	99.2*	68.0*
CCN(CC)CCOC(=O)c1ccc(N=Cc2c(O)[nH]c(=O)[nH]c2=O)cc1	-13.9	1.1	4.0	1.1	-11.8	/
N#CC1=C(N)Oc2c(c(=O)oc3ccccc23)C1c1cccnc1 (stereo unspecified)	-8.6	1.1	6.0	0.4	64.5*	1.1
COc1ccc(-c2cc(C(F)(F)F)n3nc(C(=O)N4CCC5(CC4)OCCO5)cc3n2)cc1OC	13.3	0.9	-8.0	0.9	11.2	-7.1
CCOC(=O)C1SC2(C(F)F)CC1(O)c1c(c(OC)c3occc3c1OC)O2 (stereo unspecified)	100.0*	0	-3.0	0	96.9*	21.0
CCN(CC)CCCN=C(C)c1c(O)n(C2CCCCC2)c(=O)[nH]c1=O	49.5	0.5	0.0	0.9	14.6	-19.0
O=C(Cc1ccccc1)N1CCN(CC2CC=CCC2)CC1 (stereo unspecified)	48.2	0.5	5.0	0.9	5.1	0.6
C[N+]12CCC(CC1)C(C(O)(c1ccccc1)c1cccs1)C2 (stereo unspecified)	-5.5	1.1	2.0	1	-3.7	/
Nc1nnc(CCN2CCCCC2)s1	/	/	/	/	/	-3.6
CCCC/C(=N\O)c1c[nH]c2ccccc12	69.0*	0.3	27.0	0.7	28.0	/
O=C1OCCC1NC1=NCCC1 (stereo unspecified)	-1.7	1	1.0	1	0.6	-4.5
CCC(=NCc1cccnc1)c1c(O)n(C2CCCCC2)c(=O)[nH]c1=O	98.0*	0	4.0	0.2	83.3*	-2.9
COc1cccc(Oc2c(C)oc3cc(OC(=O)N(C)C)ccc3c2=O)c1	84.7*	0.2	-8.0	0.6	41.7	-1.4
COc1ccccc1/C=C1/C(=N/O)C2CCN1CC2	91.2*	0.1	3.0	1	-4.6	-3.5
O/N=C/c1c[nH]c2ccccc12	4.8	1	0.0	1.1	-15.0	-7.4
Oc1cccc(/C=N/NP(=S)(c2ccccc2)c2ccccc2)c1	93.8*	0.1	11.0	0	98.9*	/
CC1(C)CN=C(NCc2ccccc2Cl)S1	64.6*	0.4	22.0	0.9	9.2	8.1
Cc1ccc(C2N(c3cc(C)on3)C(=O)C3CCCN32)cc1 (stereo unspecified)	-9.2	1.1	3.0	1	-2.8	9.8
Cc1oc2ccc(OC(=O)N(C)C)cc2c1C(=O)OC(C)C	77.6*	0.2	2.0	0.4	64.7*	22.1
SMILES	CYP2C19 inhib	CYP2C19 act	E coli WT exp	CYP2C9 activ	CYP2C9 inh	Ecoli tolC
O=C1C2CCN(CC2)C1Cc1ccc(OCCOc2ccccc2)cc1 (stereo unspecified)	-14.6	1.1	4.0	1.1	-9.0	-4.7
COc1ccc(-n2c(O)c(C(C)=NCCN3CCNCC3)c(=O)[nH]c2=O)cc1	-9.9	1.1	-2.0	1.1	-8.4	-12.3
CC(C)(C)n1c(O)c(C=Nc2ccc3c(c2)CCC3)c(=O)[nH]c1=O	38.5	0.6	-2.0	0.3	73.8*	81.6*
COC(=O)C(O)(c1c(C)[nH]c2ccccc12)C(F)(F)F (stereo unspecified)	38.7	0.6	3.0	1	-1.9	/
CCOc1ccccc1C1SCC(=O)Nc2c1c(=O)[nH]n2C(CC)CC (stereo unspecified)	2.4	1	4.0	1	-1.3	-9.9
CCCCOC(=O)C1=C(N)OC2=C(C(=O)CC(C)(C)C2)[C@]12C(=O)N(C)c1ccccc12	12.0	0.9	1.0	1	1.6	15.7

Assay outcomes (PubChem)
